Here are results for three molecules from ChEMBL document CHEMBL1629545, “A morpholino oligomer targeting highly conserved internal ribosome entry site sequence is able to inhibit multiple species of picornavirus” (Antimicrob Agents Chemother, 2008).

The subject of data set [1] is HeLa. The data set can be described thus: Cytotoxicity against human HeLa cells at 10 uM by MTS assay. In kind it is cell-based. The method in brief:
(§1)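 HeLa cells at ~80% confluence, uninfected, exposed to 1–100 μM PPMO or water (mock) in serum-free DMEM-F-12 (1:1) for 24 h. MTS reagent was added for 4 h and absorbance read at 492 nm. Viability was expressed as percent of water-treated cells (set to 100%), averaged over 12 wells.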

The next data set has as its system Poliovirus 1. The data set can be described thus: Antiviral activity against Human poliovirus type 1 infected in Human HeLa cell assessed as inhibition of translation at 10 ug/ml by luciferase reporter gene assay. In kind it is functional, organism-based. The method in brief:
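In-cell translation control: HeLa cells electroporated with 20 μg PV1-Luc replicon RNA were placed in medium with 10 μg/ml puromycin at 37°C in 5% CO2. Luciferase in lysates was read by luminometer at hourly time points after transfection. Two experiments were averaged.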

Another data set concerns SK-N-MC. The data set can be described thus: Cytotoxicity against human SK-N-MC cell at 10 uM after 24 hrs by MTS assay. In kind it is cell-based.
In another data set the test system is Vero. The data set can be described thus: Cytotoxicity against African green monkey Vero cells at 10 uM after 24 hrs by MTS assay. In kind it is cell-based. The note with it: chlorocebus sabaeus.
Data set [2] has as its system HeLa. The data set can be described thus: Cytotoxicity against human HeLa cells 10 uM after 24 hrs by MTS assay. In kind it is cell-based. The method in brief: as §1

The structures appear in SMILES notation. Activity calls are given as the source filed them. The calls are words filed in the database; no cut-off is given here.

On to `Cc1cn([C@H]2CN(P(=O)(OC[C@@H]3CN(P(=O)(OC[C@@H]4CN(P(=O)(OC[C@@H]5CN(P(=O)(OC[C@@H]6CN(P(=O)(OC[C@@H]7CN(P(=O)(OC[C@@H]8CN(P(=O)(OC[C@@H]9CN(P(=O)(OC[C@@H]%10CN(P(=O)(OC[C@@H]%11CN(P(=O)(OC[C@@H]%12CNC[C@H](n%13cnc%14c(N)ncnc%14%13)O%12)N(C)C)C[C@H](n%12cnc%13c(N)ncnc%13%12)O%11)N(C)C)C[C@H](n%11cnc%12c(N)ncnc%12%11)O%10)N(C)C)C[C@H](n%10cc(C)c(=O)[nH]c%10=O)O9)N(C)C)C[C@H](n9cc(C)c(=O)[nH]c9=O)O8)N(C)C)C[C@H](n8cnc9c(N)ncnc98)O7)N(C)C)C[C@H](n7cnc8c(N)ncnc87)O6)N(C)C)C[C@H](n6cnc7c(=O)[nH]c(N)nc76)O5)N(C)C)C[C@H](n5ccc(N)nc5=O)O4)N(C)C)C[C@H](n4ccc(N)nc4=O)O3)N(C)C)C[C@@H](COP(=O)(N(C)C)N3C[C@@H](COP(=O)(N(C)C)N4C[C@@H](COP(=O)(N(C)C)N5C[C@@H](COP(=O)(N(C)C)N6C[C@@H](COP(=O)(N(C)C)N7C[C@@H](COP(=O)(N(C)C)N8C[C@@H](COP(=O)(N(C)C)N9C[C@@H](COP(=O)(N(C)C)N%10C[C@@H](COP(=O)(N(C)C)N%11CCN(C(=O)CCNC(=O)CCCCCNC(=O)[C@H](CCCNC(=N)N)NC(=O)CCCCCNC(=O)[C@H](CCCNC(=N)N)NC(=O)[C@H](CCCNC(=N)N)NC(=O)CCCCCNC(=O)[C@H](CCCNC(=N)N)NC(=O)[C@H](CCCNC(=N)N)NC(=O)CCCCCNC(=O)[C@H](CCCNC(=N)N)NC(=O)[C@H](CCCNC(=N)N)NC(=O)CCCCCNC(=O)[C@@H](N)CCCNC(=N)N)CC%11)O[C@@H](n%11cc(C)c(=O)[nH]c%11=O)C%10)O[C@@H](n%10cc(C)c(=O)[nH]c%10=O)C9)O[C@@H](n9cc(C)c(=O)[nH]c9=O)C8)O[C@@H](n8cc(C)c(=O)[nH]c8=O)C7)O[C@@H](n7cc(C)c(=O)[nH]c7=O)C6)O[C@@H](n6cc(C)c(=O)[nH]c6=O)C5)O[C@@H](n5cc(C)c(=O)[nH]c5=O)C4)O[C@@H](n4ccc(N)nc4=O)C3)O2)c(=O)[nH]c1=O` (stereo not given in full), for which the Activity result is listed as “Non-toxic” with HeLa [1], “Non-toxic” with SK-N-MC, “Non-toxic” in the data set with Vero and “Toxic” in the data set with HeLa [2]. Besides, the result with Poliovirus 1 was inactive.

With `Cc1cn([C@H]2CN(P(=O)(OC[C@@H]3CN(P(=O)(OC[C@@H]4CN(P(=O)(OC[C@@H]5CN(P(=O)(OC[C@@H]6CN(P(=O)(OC[C@@H]7CN(P(=O)(OC[C@@H]8CN(P(=O)(OC[C@@H]9CN(P(=O)(OC[C@@H]%10CN(P(=O)(OC[C@@H]%11CN(P(=O)(OC[C@@H]%12CN(P(=O)(OC[C@@H]%13CN(P(=O)(OC[C@@H]%14CN(P(=O)(OC[C@@H]%15CN(P(=O)(OC[C@@H]%16CN(P(=O)(OC[C@@H]%17CN(P(=O)(OC[C@@H]%18CN(P(=O)(OC[C@@H]%19CN(P(=O)(OC[C@@H]%20CN(P(=O)(OC[C@@H]%21CN(P(=O)(OC[C@@H]%22CNC[C@H](n%23cnc%24c(N)ncnc%24%23)O%22)N(C)C)C[C@H](n%22cc(C)c(=O)[nH]c%22=O)O%21)N(C)C)C[C@H](n%21ccc(N)nc%21=O)O%20)N(C)C)C[C@H](n%20cnc%21c(N)ncnc%21%20)O%19)N(C)C)C[C@H](n%19cc(C)c(=O)[nH]c%19=O)O%18)N(C)C)C[C@H](n%18cc(C)c(=O)[nH]c%18=O)O%17)N(C)C)C[C@H](n%17cnc%18c(=O)[nH]c(N)nc%18%17)O%16)N(C)C)C[C@H](n%16cnc%17c(=O)[nH]c(N)nc%17%16)O%15)N(C)C)C[C@H](n%15cnc%16c(=O)[nH]c(N)nc%16%15)O%14)N(C)C)C[C@H](n%14cnc%15c(N)ncnc%15%14)O%13)N(C)C)C[C@H](n%13cc(C)c(=O)[nH]c%13=O)O%12)N(C)C)C[C@H](n%12cnc%13c(=O)[nH]c(N)nc%13%12)O%11)N(C)C)C[C@H](n%11cnc%12c(=O)[nH]c(N)nc%12%11)O%10)N(C)C)C[C@H](n%10cnc%11c(N)ncnc%11%10)O9)N(C)C)C[C@H](n9cnc%10c(=O)[nH]c(N)nc%109)O8)N(C)C)C[C@H](n8cc(C)c(=O)[nH]c8=O)O7)N(C)C)C[C@H](n7ccc(N)nc7=O)O6)N(C)C)C[C@H](n6cnc7c(N)ncnc76)O5)N(C)C)C[C@H](n5cnc6c(=O)[nH]c(N)nc65)O4)N(C)C)C[C@H](n4ccc(N)nc4=O)O3)N(C)C)C[C@@H](COP(=O)(N(C)C)N3CCN(C(=O)CCNC(=O)CCCCCNC(=O)[C@H](CCCNC(=N)N)NC(=O)CCCCCNC(=O)[C@H](CCCNC(=N)N)NC(=O)[C@H](CCCNC(=N)N)NC(=O)CCCCCNC(=O)[C@H](CCCNC(=N)N)NC(=O)[C@H](CCCNC(=N)N)NC(=O)CCCCCNC(=O)[C@H](CCCNC(=N)N)NC(=O)[C@H](CCCNC(=N)N)NC(=O)CCCCCNC(=O)[C@@H](N)CCCNC(=N)N)CC3)O2)c(=O)[nH]c1=O` (stereo not given in full), the Activity result is recorded as “Non-toxic” in the data set with HeLa [1], “Non-toxic” with SK-N-MC, “Non-toxic” in the data set on Vero and “Toxic” with HeLa [2]. Besides, the outcome in the data set on Poliovirus 1 was inactive.

`Cc1cn([C@H]2CNC[C@@H](COP(=O)(N(C)C)N3C[C@@H](COP(=O)(N(C)C)N4C[C@@H](COP(=O)(N(C)C)N5C[C@@H](COP(=O)(N(C)C)N6C[C@@H](COP(=O)(N(C)C)N7C[C@@H](COP(=O)(N(C)C)N8C[C@@H](COP(=O)(N(C)C)N9C[C@@H](COP(=O)(N(C)C)N%10C[C@@H](COP(=O)(N(C)C)N%11C[C@@H](COP(=O)(N(C)C)N%12C[C@@H](COP(=O)(N(C)C)N%13C[C@@H](COP(=O)(N(C)C)N%14C[C@@H](COP(=O)(N(C)C)N%15C[C@@H](COP(=O)(N(C)C)N%16C[C@@H](COP(=O)(N(C)C)N%17C[C@@H](COP(=O)(N(C)C)N%18C[C@@H](COP(=O)(N(C)C)N%19C[C@@H](COP(=O)(N(C)C)N%20C[C@@H](COP(=O)(N(C)C)N%21C[C@@H](COP(=O)(N(C)C)N%22C[C@@H](COP(=O)(N(C)C)N%23CCN(C(=O)CCNC(=O)CCCCCNC(=O)[C@H](CCCNC(=N)N)NC(=O)CCCCCNC(=O)[C@H](CCCNC(=N)N)NC(=O)[C@H](CCCNC(=N)N)NC(=O)CCCCCNC(=O)[C@H](CCCNC(=N)N)NC(=O)[C@H](CCCNC(=N)N)NC(=O)CCCCCNC(=O)[C@H](CCCNC(=N)N)NC(=O)[C@H](CCCNC(=N)N)NC(=O)CCCCCNC(=O)[C@@H](N)CCCNC(=N)N)CC%23)O[C@@H](n%23cc(C)c(=O)[nH]c%23=O)C%22)O[C@@H](n%22cnc%23c(N)ncnc%23%22)C%21)O[C@@H](n%21ccc(N)nc%21=O)C%20)O[C@@H](n%20cnc%21c(=O)[nH]c(N)nc%21%20)C%19)O[C@@H](n%19cnc%20c(=O)[nH]c(N)nc%20%19)C%18)O[C@@H](n%18cc(C)c(=O)[nH]c%18=O)C%17)O[C@@H](n%17cnc%18c(=O)[nH]c(N)nc%18%17)C%16)O[C@@H](n%16cc(C)c(=O)[nH]c%16=O)C%15)O[C@@H](n%15cc(C)c(=O)[nH]c%15=O)C%14)O[C@@H](n%14cc(C)c(=O)[nH]c%14=O)C%13)O[C@@H](n%13cnc%14c(=O)[nH]c(N)nc%14%13)C%12)O[C@@H](n%12ccc(N)nc%12=O)C%11)O[C@@H](n%11cc(C)c(=O)[nH]c%11=O)C%10)O[C@@H](n%10ccc(N)nc%10=O)C9)O[C@@H](n9cc(C)c(=O)[nH]c9=O)C8)O[C@@H](n8cc(C)c(=O)[nH]c8=O)C7)O[C@@H](n7cnc8c(=O)[nH]c(N)nc87)C6)O[C@@H](n6cnc7c(N)ncnc76)C5)O[C@@H](n5cnc6c(N)ncnc65)C4)O[C@@H](n4ccc(N)nc4=O)C3)O2)c(=O)[nH]c1=O` (stereo not given in full): the Activity entry with HeLa [1] is “Non-toxic”; with SK-N-MC it was “Non-toxic”; in the data set with Vero it was “Non-toxic”; in the data set on HeLa [2] it was “Toxic”. Also, the result in the data set with Poliovirus 1 was inactive.
